Activity calls are given as the source filed them. The calls are words filed in the database; no cut-off is given here.
Tests used:
[1] = Drug uptake in human HN-143-T-EC cells assessed as drug retention in mitochondria measured after 72 hrs chase period by fluorescent microscopy; assay type: ADME
[2] = Drug uptake in human HN-143-T-EC cells assessed as drug retention in endoplasmic reticulum measured after 72 hrs by fluorescent microscopy; assay type: ADME, cell-based
[3] = Drug uptake in human HN-143 T-EC cells assessed as drug retention at 1600 nM incubated for 24 hrs in presence of 10% fetal bovine serum measured after 72 hrs chase period by fluorescent microscopy imaging based analysis; assay type: ADME, cell-based; conditions: 1.6 µM
Summary of the method: (§1)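 Cells incubated 24 h in medium with 10% serum and 1600 nM PS, then chased in PS-free medium for up to 72 h with daily medium changes. Cellular PS was measured daily by fluorescence microscopy; net fluorescence intensity per full image frame was quantified in arbitrary units.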

[4] = Drug uptake in human HN-143 T-EC cells assessed as slow release by measuring drug retention at 1600 nM incubated for 24 hrs in presence of 10% fetal bovine serum measured after 48 hrs chase period by fluorescent microscopy imaging based analysis; assay type: ADME, cell-based; conditions: 1.6 µM; summary of the method: as §1
[5] = Photoreactivation in human TEC21 cells in presence of 10% fetal bovine serum under 665 nm light for 9 mins measured after 24 hrs by immune blot analysis; assay type: cell-based; conditions: tec-21, 24 h
Summary of the method: (§2)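 TEC-21 cells (p 8) treated 24 h in RPMI + 10% FBS with PS, imaged, chased 48 h in RPMI + 10% FBS, then irradiated 9 min with 665 nm light (6 mW/cm²). Cells were extracted immediately and immunoblotted for STAT3 crosslinking, EGFR and phospho-p38 MAPK.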

[6] = Lipophilicity, logP of the compound; assay type: physicochemical; conditions: octanol/water
[7] = Drug uptake in human HN-143 T-EC cells assessed as drug retention at 1600 nM incubated for 24 hrs in presence of 10% fetal bovine by fluorescent microscopy imaging based analysis; assay type: ADME, cell-based; conditions: 1.6 µM; summary of the method: as §1
[8] = Drug uptake in tissue cultured human TEC1-2 cells assessed as drug retention at 1600 nM incubated for 24 hrs in presence of 10% fetal bovine serum measured after 48 hrs chase period by fluorescent microscopy; assay type: ADME, tissue-based; conditions: tec1-2, 24 h, 1.6 µM
[9] = Photoreactivation in human TEC21 cells assessed as STAT3cross-linking in presence of 10% fetal bovine serum under 665 nm light for 9 mins measured after 24 hrs by immune blot analysis; assay type: cell-based; conditions: tec-21, 0.15 h; summary of the method: as §2
[10] = Drug uptake in human HN-143 T-EC cells assessed as drug retention at 1600 nM incubated for 24 hrs in presence of 10% fetal bovine serum measured after 48 hrs chase period by fluorescent microscopy imaging based analysis; assay type: ADME, cell-based; conditions: 1.6 µM; summary of the method: as §1
[11] = Drug uptake in tissue cultured human TEC1-2 cells assessed as drug retention at 1600 nM incubated for 24 hrs in presence of 10% fetal bovine serum measured after 24 hrs chase period by fluorescent microscopy; assay type: ADME, tissue-based; conditions: tec1-2, 24 h, 1.6 µM
[12] = Drug uptake in human TEC-21 cells assessed as drug retention at 1600 nM incubated for 24 hrs in presence of 10% fetal bovine serum measured after72 hrs chase period by fluorescent microscopy imaging based analysis; assay type: ADME, cell-based; conditions: tec-21, 72 h, 1.6 µM; summary of the method: as §1
[13] = Drug uptake in human TEC-1 cells assessed as drug retention at 1600 nM incubated for 24 hrs in presence of 10% fetal bovine serum measured after 48 hrs chase period by fluorescent microscopy; assay type: ADME, cell-based; conditions: tec-1, 48 h, 1.6 µM
Summary of the method: (§3)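 Confluent cultures (e.g. HN-77 T-EC, p 13) incubated 24 h in RPMI + 10% FBS with 1600 nM PS, then 48 h chase in RPMI + 10% FBS. Fluorescence images recorded and net fluorescence intensity quantified.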

[14] = Drug uptake in human HNT1 cells assessed as drug retention at 1600 nM incubated for 24 hrs in presence of 10% fetal bovine serum measured after 24 hrs chase period by fluorescent microscopy; assay type: ADME, cell-based; conditions: hnt1, 24 h, 1.6 µM
[15] = Drug uptake in human FaDu-124 cell membrane assessed as drug internalization at 1600 nM incubated for 30 mins at 37 degC; assay type: ADME, cell-based; conditions: fadu-124, 0.5 h, 1.6 µM
Summary of the method: (§4)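 FaDu-124 cells, 30 min on ice in serum-free DMEM with 1600 nM PS, then cell-associated fluorescence imaged. For diffusion into cells, cultures were then held 30 min at 37°C in fresh serum-free medium and imaged again.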

[16] = Drug uptake in human HN-T1 cells assessed as drug retention at 1600 nM incubated for 24 hrs in presence of 10% fetal bovine serum measured after 72 hrs chase period by fluorescent microscopy imaging based analysis; assay type: ADME, cell-based; conditions: hnt1, 72 h, 1.6 µM; summary of the method: as §1
[17] = Drug uptake in human FaDu clone 49 cells assessed as drug retention at 1600 nM incubated for 24 hrs in presence of 10% fetal bovine serum measured after 72 hrs chase period by fluorescent microscopy imaging based analysis; assay type: ADME, cell-based; conditions: fadu clone 49, 72 h, 1.6 µM; summary of the method: as §1
[18] = Drug uptake in human HNT1 cells assessed as drug retention at 1600 nM incubated for 24 hrs in presence of 10% fetal bovine serum measured after 48 hrs chase period by fluorescent microscopy; assay type: ADME, cell-based; conditions: hnt1, 48 h, 1.6 µM
[19] = Drug uptake in human FaDu-124 cells assessed as drug retention at 1600 nM incubated for 24 hrs in presence of 10% fetal bovine serum measured after 48 hrs chase period by fluorescent microscopy; assay type: ADME, cell-based; conditions: fadu-124, 48 h, 1.6 µM
[20] = Drug uptake in human HNT1 cells with CFSE-labeled HN-101 T-Fb assessed as drug retention at 1600 nM incubated for 24 hrs in presence of 10% fetal bovine serum measured after 24 hrs chase period by fluorescent microscopy; assay type: ADME, cell-based; conditions: hnt1, 24 h, 1.6 µM
Summary of the method: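 Co-cultures of HNT1 cells (p 103) with CFSE-labeled HN-101 T-Fb on collagen-1 matrix; 24 h in DMEM + 10% FBS with 1600 nM PS, then 24 h chase in PS-free medium; cell-associated fluorescence imaged by microscopy.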

[21] = Drug uptake in human HN-142 T-EC cells assessed as drug retention at 1600 nM incubated for 24 hrs in presence of 10% fetal bovine serum measured after 48 hrs chase period by fluorescent microscopy; assay type: ADME, cell-based; conditions: 1.6 µM; summary of the method: as §3
[22] = Drug uptake in human HN-90 T-EC cells assessed as drug retention at 1600 nM incubated for 24 hrs in presence of 10% fetal bovine serum measured after 72 hrs chase period by fluorescent microscopy imaging based analysis; assay type: ADME, cell-based; conditions: 1.6 µM; summary of the method: as §1
[23] = Drug uptake in human HN-77 T-EC cells assessed as drug retention at 1600 nM incubated for 24 hrs in presence of 10% fetal bovine serum measured after 48 hrs chase period by fluorescent microscopy; assay type: ADME, cell-based; conditions: 1.6 µM; summary of the method: as §3
[24] = tested on: FaDu-124; test: Binding affinity to human FaDu-124 cell membrane surface measured at 1600 nM incubated for 30 mins at 0 degC; assay type: tissue-based; summary of the method: as §4
[25] = Drug uptake in human L237 cells assessed as drug retention at 1600 nM incubated for 24 hrs in presence of 10% fetal bovine serum measured after 48 hrs chase period by fluorescent microscopy; assay type: ADME, cell-based; conditions: l237, 48 h, 1.6 µM; summary of the method: as §3
[26] = tested on: HNT1; test: Binding affinity to human HNT1 cell plasma membrane with CFSE-labeled HN-87 T-Fb assessed as drug retention at 1600 nM incubated for 24 hrs in presence of 10% fetal bovine serum measured after 24 hrs chase period by fluorescent microscopy; assay type: cell membranes
Summary of the method: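 HNT1 cells (p 72) co-cultured on collagen-1 with CFSE-stained HN-87 T-Fb fibroblasts (added to 24 h-old tumor cultures, grown 3–7 days to confluence). Treated 24 h with DMEM + 10% FBS and 1600 nM PS, chased 24 h in DMEM + 10% FBS, then fluorescence imaged under identical conditions.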

[27] = tested on: TEC1-2; test: Binding affinity to human TEC1-2 cell plasma membrane assessed as drug retention at 1600 nM incubated for 24 hrs in presence of 10% fetal bovine serum measured after 48 hrs chase period by fluorescent microscopy; assay type: cell membranes
[28] = tested on: HN-143 T-EC; test: Binding affinity to human HN-143 T-EC cell membrane surface measured at 1600 nM incubated for 30 min; assay type: tissue-based

SMILES | Drug uptake [1] | Drug uptake [2] | Drug uptake [3] | logP [6] | Drug uptake [7] | Activity [9] [%] | Drug uptake [15] | Activity [24] | also measured
CCCCOC(CCC)c1c(C)c2cc3nc(c4c5[nH]c(cc6nc(cc1[nH]2)C(C)=C6CC)c(C)c5C(=O)C4)[C@@H](CCC(=O)OC)C3C (stereo partly specified) | Active | Active | Active |  |  |  |  |  | 
CCCCOC(CCC)c1c(C)c2cc3nc(c4c5[nH]c(cc6nc(cc1[nH]2)C(C)=C6CC)c(C)c5C(=O)C4)[C@@H](CCC(=O)O)C3C (stereo partly specified) | Active | Active | Active | 6.56 | Active | 3.1 |  |  | Drug uptake [4]: Active; Drug metabolism [5]: Metabolite_Detected; Drug uptake [8]: Active; Drug uptake [10]: Active; Drug uptake [11]: Active
CCCCCCOC(CCC)c1c(C)c2cc3nc(c4c5[nH]c(cc6nc(cc1[nH]2)C(C)=C6CC)c(C)c5C(=O)C4)[C@@H](CCC(=O)O)C3C (stereo partly specified) | Active | Active | Active | 6.01 | Active |  |  |  | 
CCCCCCOC(C)c1c(C)c2cc3nc(c4c5[nH]c(cc6nc(cc1[nH]2)C(C)=C6CC)c(C)c5C(=O)C4)[C@@H](CCC(=O)O)C3C (stereo partly specified) | Active |  | Active | 6.01 | Active | 0.4 | Active | Active | Drug uptake [12]: Active; Drug uptake [13]: Not Active; Drug uptake [14]: Not Active; Drug uptake [16]: Active; Drug uptake [17]: Active; Drug uptake [18]: Not Active; Drug uptake [19]: Not Active; Drug uptake [20]: Active; Drug uptake [21]: Not Active; Drug uptake [22]: Active; Drug uptake [23]: Not Active; Drug uptake [25]: Not Active
CCCCCCSC(C)c1c(C)c2cc3nc(c4c5[nH]c(cc6nc(cc1[nH]2)C(C)=C6CC)c(C)c5C(=O)C4)[C@@H](CCC(=O)OC)C3C (stereo partly specified) |  |  | Active |  |  |  | Active | Active | 
CCCCCCOC(CCC)c1c(C)c2cc3nc(c4c5[nH]c(cc6nc(cc1[nH]2)C(C)=C6CC)c(C)c5C(=O)C4)[C@@H](CCC(=O)OC)C3C (stereo partly specified) | Active | Active | Active |  |  |  |  |  | 
CCCCCCSC(C)c1c(C)c2cc3nc(c4c5[nH]c(cc6nc(cc1[nH]2)C(C)=C6CC)c(C)c5C(=O)C4)[C@@H](CCC(=O)O)C3C (stereo partly specified) |  |  | Active |  | Active |  | Active | Active | 
CCCCCCOCc1c(C)c2cc3nc(c4c5[nH]c(cc6nc(cc1[nH]2)C(C)=C6CC)c(C)c5C(=O)C4)[C@@H](CCC(=O)OC)C3C (stereo partly specified) |  |  |  |  |  |  |  |  | Activity [26]: inactive; Activity [27]: inactive
CCCCC(C)OCc1c(C)c2cc3nc(c4c5[nH]c(cc6nc(cc1[nH]2)C(C)=C6CC)c(C)c5C(=O)C4)[C@@H](CCC(=O)O)C3C (stereo partly specified) |  |  | Active |  | Active | 0.2 |  |  | Drug uptake [14]: Active; Drug metabolism [5]: Metabolite_Detected; Activity [28]: Active
